PostGolgi ctrl – yeast control strain growth, post-Golgi counter-screen | efflux-deficient yeast background strain, growth absorbance A615, 16 h | inhibition, % at 10 µM | hit rate 5% among 98,000
E coli WT exp – growth inhibitors of E. coli BW25113 wild type | hit rate 0.15% among 98,000 | OD600 absorbance | AID 710 | growth inhibition, % at 100 µM;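 active means growth inhibition above about 50% at one test dose, limit read from the data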;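 further: growth measured after 20 h incubation at 37 °C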
tolC growth inh – E. coli tolC mutant growth inhibition. hit rate 2.2% among 65,000. E. coli BW25113 tolC mutant growth, OD615. growth inhibition, % at 10 µM (by protocol);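 active means growth inhibition at or above a cutoff equal to the mean over every tested compound plus 3 SD, cut at about 60% in these data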;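 further: growth measured after 20 h incubation at 37 °C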
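Doses: one dose of 10 µM final / Material: E. coli BW25113 ΔtolC::kan, tolC deletion mutant strain / Buffer or medium: LB with kanamycin 50 µg/mL / Evaluation: percent growth inhibition / Detection: optical density read at 615 nm / Incubation: 37 °C, 20 h exposure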
PostGolgi yeast – growth inhibition of a yeast mutant, post-Golgi transport screen; inhibition, % at 10 µM; hit rate 0.9% among 98,000; post-Golgi transport phenotypic cell assay; AID 739;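 further: yeast cells grown in 1536-well plates; yeast grown about 18 h at 30C before absorbance read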
An asterisk follows results filed as active; nt = no result given. Rows were chosen to be rich in hits. Some 6.3% of all compounds tested hit in one or more screens of this group. Unless noted, no stated cut-off is given here; in the data, active means inhibition above about 30%; inactive means the rest.

SMILES	PostGolgi ctrl	E coli WT exp	tolC growth inh	PostGolgi yeast
Cc1nc(SCC(=O)c2ccc(F)cc2)n[nH]1	-2	7	-9	-2
Cc1ccccc1S(=O)(=O)Cc1ccc(C(=O)NCc2cccnc2)o1	4	-2	-10	-6
c1ccc(CCN2CCN(c3ncnc4c3cnn4-c3ccccc3)CC2)cc1	12	-23	66*	-3
CCOc1cc(S(=O)(=O)N2CCN(c3ccc(F)cc3)CC2)c(OCC)cc1-n1cnnn1	82*	-1	-3	3
Oc1ccc(-c2[nH]ncc2-c2ccc(Cl)cc2)c(O)c1	23	30	100*	-4
O=C(NCc1ccco1)C1CCCN(S(=O)(=O)c2cccc3cccnc23)C1 (stereo unspecified)	14	-1	-6	-3
CCOC(=O)c1cc(C#N)c(Oc2cccc(C(F)(F)F)c2)nc1-c1ccccc1	9	-4	nt	-3
CC(C)Cc1cc(C(=O)Nc2sc3c(c2C#N)CCCC3)no1	9	-2	79*	-1
COc1ccc(N=c2oc3cc(O)ccc3cc2C(=O)NCC2CCCO2)cc1 (stereo unspecified)	-1	-11	-1	1
CSCC[C@H](NC(=O)c1nn(C)c(=O)c2ccccc12)c1nc2ccccc2[nH]1	6	3	nt	-19
Cc1ccccc1N(CC(=O)NCCSC1CCCCC1)S(=O)(=O)c1ccccc1	49*	-17	nt	1
CN1CCN(CCCNC(=O)c2ccc3c(c2)N(Cc2ccccc2)CCS3)CC1	-4	5	17	-6
COC(=O)c1sccc1NC(=O)Nc1cccc(Cl)c1Cl	34*	-6	nt	-3
C=CCNC(=O)c1onc(CSc2ccc(C(C)C)cc2)c1C(=O)O	33*	-13	nt	-4
CC1=C(C#N)C(=O)N(C)C(C)(C)C1	11	7	-29	10
CCCOc1ccc(C(=O)N2CCN(c3ccc(NC(=O)CC)cc3Cl)CC2)cc1	13	-12	63*	9
O=C(Nc1cccc(O)c1)c1ccc(Br)c(S(=O)(=O)N2CCCCC2)c1	-7	-18	-6	-2
COCCOc1cc(Nc2nnc(C(F)(F)F)s2)c(Cl)cc1Cl	32*	-6	nt	21
O=C(c1ccc(Cl)c(F)c1F)N1CCCC1	12	4	-4	-6
O=C(OCc1ccc2c(c1)OCO2)c1ccc(S(=O)(=O)N2CCCC2)cc1	17	-11	37	-4
N=c1c2c(-c3ccccc3)c(-c3ccccc3)n(Cc3ccco3)c2ncn1Cc1ccco1	48*	18	64*	91*
O=C(CSc1nc2c(c(=O)[nH]1)CCCC2)Nc1ccc(Cl)cc1F	22	-14	-5	12
c1nc(N2CCOCC2)c2c3c(sc2n1)CCCC3	5	2	15	0
O=C1CN(C(=O)c2cc(Br)c(Br)s2)c2ccccc2N1	37*	-4	nt	-3
CC(C)OP(=O)(OC(C)C)C1(O)C(=O)Nc2ccccc21 (stereo unspecified)	-1	3	nt	-3
SMILES	PostGolgi ctrl	E coli WT exp	tolC growth inh	PostGolgi yeast
CCn1c(CSc2nnc(-c3ccoc3C)n2C)nc2cc(S(=O)(=O)N(C)C)ccc21	38*	-1	-4	-5
CCOC(=O)CN1C(=O)Nc2ccc(Br)cc2C1c1ccccc1 (stereo unspecified)	13	2	nt	9
COc1ccc(C(=O)Cn2c3ccccc3n3nc(CCC(=O)O)c(=O)nc23)cc1OC	6	-2	nt	-3
Cc1nn(Cc2ccccc2)c(N)c1-c1ccccc1	3	9	-3	34*
O=C(CSc1n[nH]c(-c2ccccc2)n1)c1ccc(O)c(O)c1	0	-1	20	19
Nc1nc(Cl)cc(Sc2ccc3ccccc3c2)n1	10	-9	nt	5
CCN1CCc2c(C#N)c(N3CCOCC3)nc(NCc3ccccc3)c2C1	36*	6	12	5
O=C1CNC(=O)/C1=C/c1ccc(O)cc1	1	5	nt	-3
Cc1ccc(-n2c(O)c(C=Nc3ccc4c(c3)OCO4)c3ccccc3c2=O)cc1C	7	-5	nt	1
CC(C)Cn1c(N)c(C(=O)NCCN2CCOCC2)c2nc3ccccc3nc21	7	4	14	8
NC(=O)c1c(NC(NC(=O)c2ccco2)C(=O)c2ccc(Cl)cc2)sc2c1CCCC2 (stereo unspecified)	7	-5	nt	-2
Cc1noc(C)c1CSCC(=O)N1CCN(c2ccc([N+](=O)[O-])cc2)CC1	14	5	nt	0
Nc1nncn1C(=O)CCc1ccccc1	1	-2	-19	7
Cc1cc(C)c(S(=O)(=O)Nc2ccc(OCC(=O)O)cc2)c(C)c1	41*	3	7	6
COc1ccc(C(=O)/C=C/c2ccccc2C(F)(F)F)cc1	15	-1	nt	4
COc1cc(C(=O)Nc2nc(-c3cccs3)cs2)cc(OC)c1OC	48*	0	69*	25
Cc1ccc(N(CC(O)Cn2c3ccccc3c3ccccc32)S(C)(=O)=O)c(C)c1 (stereo unspecified)	51*	-1	nt	-6
CC(C)SC1=NC(C)(C)C=C(/C=C/c2ccc(Cl)cc2Cl)N1	27	2	nt	3
CC1CCN(S(=O)(=O)c2ccc3c(c2)CCN3C(=O)CCC(=O)O)CC1	3	-4	-10	2
O=C(Oc1c(Cl)cc(Cl)c2cccnc12)N1CCCCC1	43*	3	19	-1
O=C(CN1C(=O)C2CC=CCC2C1=O)OCCN1C(=O)c2ccccc2C1=O (stereo unspecified)	-3	-11	-13	-4
Cc1cccc2nc(CSc3nnc4ccccn34)cn12	2	3	nt	1
N#C/C(=C1/CCCCCN1)c1nc2ccccc2s1	3	-8	7	-4
O=C(O)CCCC(=O)Nc1nc(-c2ccccc2)cs1	10	-27	-24	-4
Cc1csc(NC(=O)c2nc(-c3ccccc3)n(-c3ccccc3)n2)n1	8	-6	1	38*
SMILES	PostGolgi ctrl	E coli WT exp	tolC growth inh	PostGolgi yeast
COc1ccc2nc(N3CCC(C)CC3)c(C#N)cc2c1	7	5	97*	0
Clc1ccc(OCCOCCN2CCCCC2)c(Br)c1	26	16	nt	42*
Nn1c(Nc2ccccc2)nc2sc3c(c2c1=O)CCC3	31*	-2	14	11
O=C(NC1CCCC1)c1sc(=S)n2c1[nH]c(=O)c1ccccc12	51*	1	100*	4
CN(Cc1ccccc1)C(NC(=O)c1ccccc1)C(Cl)(Cl)Cl (stereo unspecified)	35*	1	nt	9
CCCc1nc(SC2CCCC2)c2c(=O)n(C)c(=O)n(C)c2n1	18	-2	84*	22
CCOC(=O)CN1C(=O)SC(CC(=O)Nc2nccs2)C1=O (stereo unspecified)	14	-6	-16	-6
COc1ccc2c(c1)CCc1c(C(=O)N3CCOCC3)noc1-2	-1	-3	-2	19
COC(=O)C(NC=O)C(O)(Cc1ccccc1)C(F)(F)F (stereo unspecified)	10	-2	-9	1
CCCNC(=O)C(C)n1c2ccccc2c2nc(=O)cc(C)n21 (stereo unspecified)	33*	-2	nt	5
CCOC(=O)c1[nH]c2ccc(OC)cc2c1NC(=O)CCN1CCc2ccccc2C1	32*	2	7	8
O=C(NC1CCCCC1)C(c1cccs1)N(C(=O)Cc1c[nH]c2ccccc12)c1ccc(F)cc1 (stereo unspecified)	48*	-13	nt	-6
